Measurements: ChEMBL document CHEMBL4477197, “Antitumor Activity of Spicatoside A by Modulation of Autophagy and Apoptosis in Human Colorectal Cancer Cells” (J Nat Prod, 2016)
Calls of active or inactive are those of the source. The rule behind the calls is not given here.

Legend:
[1] = test system: HCT-116; assay: Growth inhibition of human HCT116 cells after 24 hrs by SRB assay; format: functional, cell-based
Outline: (§1)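 SRB assay. Cells were seeded at 6 × 10^3/well, grown 24 h, then fixed as day-zero controls or treated 24 or 48 h. They were fixed with 10% TCA and stained with 0.4% SRB in 1% acetic acid; dye was dissolved in 10 mM Tris pH 10.0 and read at 515 nm. Proliferation was normalized to day zero and control, and IC50 came from nonlinear regression. n = 3.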

[2] = test system: HCT-116; assay: Induction of apoptosis in human HCT116 cells assessed as upregulation of Bax levels at 10 to 30 uM after 48 hrs by Western blot analysis; format: functional, cell-based
[3] = target: Cellular tumor antigen p53 (Homo sapiens) (UniProt P04637); assay: Induction of p53 expression in human HCT116 cells after 24 hrs by Western blot analysis; format: cell-based
Sequence of Cellular tumor antigen p53 (Homo sapiens) (P04637 whole entry, looked up): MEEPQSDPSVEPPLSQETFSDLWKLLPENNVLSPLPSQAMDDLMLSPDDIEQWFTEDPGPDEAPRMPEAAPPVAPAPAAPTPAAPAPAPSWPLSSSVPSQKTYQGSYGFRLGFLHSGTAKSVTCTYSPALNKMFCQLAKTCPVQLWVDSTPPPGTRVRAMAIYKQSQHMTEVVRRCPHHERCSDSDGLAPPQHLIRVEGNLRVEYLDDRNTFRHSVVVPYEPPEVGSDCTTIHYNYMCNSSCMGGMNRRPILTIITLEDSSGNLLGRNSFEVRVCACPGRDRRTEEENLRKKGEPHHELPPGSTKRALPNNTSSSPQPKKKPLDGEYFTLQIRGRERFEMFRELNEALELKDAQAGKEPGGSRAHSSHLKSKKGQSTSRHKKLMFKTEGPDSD

[4] = test system: HCT-116; assay: Increase in LC3-2 levels in human HCT116 cells at 30 uM after 48 hrs in presence of z-IETD-FMK by Western blot analysis; format: functional, cell-based
Outline: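 HCT116 cells were cultured 48 h with 30 μM compound, with or without 20 μM z-IETD-FMK. Lysates were made in SDS loading buffer and 10–30 μg protein was resolved by 6–15% SDS-PAGE and transferred to PVDF. Blots were probed for cleaved caspase-8, beclin 1, cleaved beclin 1 and LC3-II, and detected by ECL.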

[5] = test system: HCT-116; assay: Induction of apoptosis in human HCT116 cells assessed as cell shrinkage after 48 hrs; format: functional, cell-based
[6] = target: Cellular tumor antigen p53 (Homo sapiens) (UniProt P04637); assay: Induction of p53 expression in human HCT116 cells assessed as increase in p21 levels after 24 hrs by Western blot analysis; format: cell-based
[7] = test system: HCT-116; assay: Induction of apoptosis in human HCT116 cells at 30 uM after 48 hrs by Annexin V-FITC/propidium iodide staining based flow cytometry; format: functional
Outline: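 HCT116 cells were treated 48 h, then resuspended in binding buffer at 1 × 10^6 cells/mL. They were stained with annexin V-FITC and PI for 20 min at room temperature in the dark, diluted and analyzed immediately by flow cytometry for annexin V-positive cells. n = 3.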

[8] = test system: HCT-116; assay: Induction of autophagy in human HCT116 cells assessed as increase in beclin 1 expression at 30 uM at 24 hrs by Western blot analysis; format: functional, cell-based
[9] = test system: HCT-116; assay: Induction of autophagy in human HCT116 cells assessed as accumulation of beclin 1 after 24 hrs by Western blot analysis; format: functional, cell-based
Outline: (§2)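 HCT116 cells were cultured 24 h with the indicated concentrations. Lysates were made in SDS buffer with NaF and orthovanadate and quantified by BCA; 10–30 μg protein was separated by 6–15% SDS-PAGE and transferred to PVDF. After 5% BSA blocking, blots were probed for LC3-II, beclin 1, p62, LAMP1 and cathepsin D, with ECL detection.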

[10] = test system: HCT-116; assay: Induction of autophagy in human HCT116 cells assessed as increase in LAMP1 expression at 30 uM at 24 hrs by Western blot analysis; format: functional, cell-based
[11] = test system: HCT-116; assay: Induction of apoptosis in human HCT116 cells assessed as activation of caspase 3 at 10 to 30 uM after 48 hrs by Western blot analysis; format: functional, cell-based
Outline: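 HCT116 cells were treated with the indicated concentrations for 48 h. Lysates were prepared in SDS sample buffer and 10–30 μg protein was separated by SDS-PAGE, blotted to PVDF and blocked in 5% BSA. Cleaved caspase-8, -9, -3 and PARP were detected by ECL.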

[12] = test system: HCT-116; assay: Growth inhibition of human HCT116 cells after 48 hrs by SRB assay; format: functional, cell-based; outline: as §1
[13] = test system: A549; assay: Antiproliferative activity against human A549 cells after 24 to 72 hrs by SRB assay; format: functional, cell-based
Outline: (§3)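 Cells from ATCC were grown at 37 °C in 5% CO2, in RPMI 1640 (A549, HCT116, SNU-638) or DMEM (MDA-MB-231, SK-HEP-1, MRC5) with 10% FBS. They were seeded at 6 × 10^3 cells/well for 24 h, then exposed for 72 h. Cells were TCA-fixed, stained with 0.4% SRB, and read at 515 nm against day-zero plates. IC50 came from nonlinear regression, as means ± SD.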

[14] = test system: HCT-116; assay: Antitumor activity against human HCT116 cells xenografted in BALB/c-nu mouse assessed as inhibition of tumor weight at 5 mg/kg, ip administered three times per week for 28 days measured post dosing relative to control; format: functional; settings: HCT-116, ip, 672 h
Outline: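 Nude mice bearing subcutaneous HCT116 flank tumors (2 × 10^6 cells) were randomized at ~200 mm3, five per group. Dosing was 2.5 or 5 mg/kg ip in saline/0.5% Tween 80, three times weekly for 28 days, with vehicle controls. Tumors were excised on day 28 and weighed; inhibition was expressed against the vehicle group.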

[15] = test system: HCT-116; assay: Induction of autophagy in human HCT116 cells assessed as increase in LC3-2 expression at 30 uM at 24 hrs by Western blot analysis; format: functional, cell-based
[16] = test system: HCT-116; assay: Antiproliferative activity against human HCT116 cells after 24 to 72 hrs by SRB assay; format: functional, cell-based; outline: as §3
[17] = Toxicity in BALB/c-nu mouse xenografted with human HCT116 cells assessed as overt toxicity at 2.5 to 5 mg/kg, ip administered three times per week for 28 days measured during compound dosing relative to control; format: organism-based; settings: in vivo, 672 h
Outline: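 Nude mice carried subcutaneous flank HCT116 implants (2 × 10^6 cells in 200 μL medium). At about 200 mm3 they were randomised into groups of five. Compound at 2.5 or 5 mg/kg in saline with 0.5% Tween 80 was given ip three times weekly for 4 weeks; controls received vehicle. Body weight was monitored throughout for toxicity.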

[18] = test system: Mus musculus; assay: Inhibition of Ki-67 expression in human HCT116 cells xenografted in BALB/c-nu mouse at 2.5 to 5 mg/kg, ip administered three times per week for 28 days measured post dosing by hematoxylin staining based inverted phase-contrast microscopy; format: functional, organism-based
Outline: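 Day-28 xenograft tumors were fixed in 4% paraformaldehyde, paraffin-embedded and serially sectioned. Sections were deparaffinized, rehydrated, antigen-retrieved and immunostained for Ki-67 with HRP detection, then counterstained with hematoxylin. Slides were viewed by inverted phase-contrast microscopy at 200×.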

[19] = test system: HCT-116; assay: Induction of autophagy in human HCT116 cells assessed as upregulation of cathepsin D expression at 10 to 30 uM after 24 hrs by Western blot analysis; format: functional, cell-based; outline: as §2
[20] = test system: HCT-116; assay: Antitumor activity against human HCT116 cells xenografted in BALB/c-nu mouse assessed as inhibition of tumor volume at 2.5 mg/kg, ip administered three times per week for 28 days measured every 3 to 4 days of dosing relative to control; format: functional; settings: HCT-116, ip
Outline: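 HCT116 cells (2 × 106 in 200 μL medium) injected subcutaneously into the right flank of nude mice; at ~200 mm3, mice randomized into groups of five. Compound at 2.5 or 5 mg/kg, dissolved in normal saline with 0.5% Tween 80, given ip three times weekly for 28 days; vehicle controls got equal volume. Tumor volume measured by caliper every 3–4 days.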

SMILES: C[C@H]1CC[C@@]2(OC1)O[C@H]1C[C@H]3[C@@H]4CC=C5C[C@@H](O)C[C@@H](O[C@@H]6O[C@H](C)[C@H](O)[C@H](O[C@@H]7OC[C@@H](O)[C@H](O)[C@H]7O)[C@H]6O[C@@H]6O[C@H](CO)[C@@H](O)[C@H](O)[C@H]6O)[C@]5(C)[C@H]4CC[C@]3(C)[C@H]1[C@@H]2C
- growth inhibition (GI) [1]: Dose-dependent effect
- IC50 ([1]; HCT-116, 24 h): 28.9 µM
- Activity [2]: Active
- Activity [3]: Dose-dependent effect
- Activity [4]: Active
- Activity [5]: Active
- Activity [6]: Dose-dependent effect
- Activity [7]: 24.58%
- Activity [8]: Active
- Activity [9]: Dose-dependent effect
- Activity [10]: Active
- Activity [11]: Active
- growth inhibition (GI) [12]: Dose-dependent effect
- IC50 ([12]; HCT-116, 48 h): 20.9 µM
- IC50 [13]: 26 µM
- inhibition in vivo at 5 mg/kg [14]: 56.6%
- Activity [15]: Active
- IC50 [16]: 13.8 µM
- Activity [17]: Non-Toxic
- inhibition [18]: Active
- Activity [19]: Active
- inhibition in vivo at 2.5 mg/kg [20]: 38.8%
